Measured values of several laboratories.
Protocols differ between the studies behind these lines.
EGFR: Epidermal growth factor receptor (EGFR, Homo sapiens, UniProt P00533)

O=C(N/N=C/c1cccn1CCCN1CCCCC1)Nc1cc2c(Nc3ccc(F)c(Cl)c3)ncnc2cc1O[C@H]1CCOC1
IC50 (EGFR; enzyme activity, inhibitor): 0.8 nM

COc1cc2ncnc(Nc3ccc(O)cc3)c2cc1OC
Kd (EGFR; binding): 26 nM

C=CC(=O)Nc1cc(Nc2nccc(-c3cn(C4CC4)c4ccccc34)n2)c(OC)cc1N(C)CCN(C)C
IC50 (Epidermal growth factor receptor (EGFR, Homo sapiens, UniProt P00533, G719S); enzyme activity, inhibitor, TR-FRET): 82.8 nM

C=C(Cl)C(=O)Nc1cc(Nc2nc(Nc3cnn(C)c3)c3sccc3n2)c(OC)cc1N(C)CCN(C)C
IC50 (Epidermal growth factor receptor (EGFR, Homo sapiens, UniProt P00533, C797S/L858R/T790M); enzyme activity, inhibitor, ELISA): > 1000 nM

COc1cc2ncc(-c3ccccc3)nc2cc1OC
Kd (EGFR; binding): > 10000 nM

CC#CC(=O)N1CC[C@@H](n2cc(-c3ccc(Oc4c(F)cccc4F)cc3)c3c(N)n[nH]c(=O)c32)C1
Kd (EGFR; binding, competition with immobilised ligand): 270 nM

C=C(Cl)C(=O)Nc1cc(Nc2nc(N3CCc4sccc4C3)c3sccc3n2)c(OC)cc1N(C)CCN(C)C
IC50 (EGFR; enzyme activity, inhibitor, ELISA): 996 nM

CCN(CC)C/C=N/NC(=O)Nc1cc2c(Nc3ccc(F)c(Cl)c3)ncnc2cc1O[C@H]1CCOC1
IC50 (EGFR; enzyme activity, inhibitor): 0.4 nM
